# SR-BI uptake up – activators of SR-BI mediated DiI-HDL uptake, primary screen, ldlA[mSR-BI] CHO cells, DiI fluorescence. activation, % at 12.5 µM. 3 h; 100 = double the neutral-control signal. actives 0.096% (n = 320,000);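 active means mean replicate activation of at least 60% and every replicate at or above 60%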;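 further: 0% = median plate neutral-control signal and 100% = twice that signal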
#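 System: CHO ldlA[mSR-BI] cells / Medium: HEPES-buffered (25 mM, pH 7.4) F12 plus 0.5% BSA / Probe or stimulus: labelled HDL, 10 µg/mL / Doses: single compound concentration, delivered by pin transfer / Schedule: 3 h, 37 °C / Measured by: DiI fluorescence, bottom read / Measure: cell-associated DiI fluorescence as measure of HDL uptake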
# AHR act – AHR activators, primary screen, cell-based, luminescence, luciferase reporter, human; Aryl hydrocarbon receptor (Homo sapiens), P35869; AHR-responsive luciferase reporter cells; activation, % at 5 µM; actives 2.5% (n = 320,000); in the data active means activation above about 47%;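 further: 0% = vehicle wells and 100% = reference agonist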
# GASC-1 inh – inhibitors of GASC-1 histone demethylase, primary screen, biochemical, fluorescence, DELFIA europium | GST-JMJD2C(1-420) H3K9me3 demethylation | inhibition, % at 2.35 µM | actives 0.069% (n = 330,000);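 active means more than half of a compound's replicate wells show inhibition beyond 50%, single wells judged on their own value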;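 further: signal counts dimethyl H3K9 product captured on neutravidin plate; 0% = median of DMSO wells and 100% = 0.3 times that DMSO median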
# Target sequence (Q9H3R0 1-420 limits assumed): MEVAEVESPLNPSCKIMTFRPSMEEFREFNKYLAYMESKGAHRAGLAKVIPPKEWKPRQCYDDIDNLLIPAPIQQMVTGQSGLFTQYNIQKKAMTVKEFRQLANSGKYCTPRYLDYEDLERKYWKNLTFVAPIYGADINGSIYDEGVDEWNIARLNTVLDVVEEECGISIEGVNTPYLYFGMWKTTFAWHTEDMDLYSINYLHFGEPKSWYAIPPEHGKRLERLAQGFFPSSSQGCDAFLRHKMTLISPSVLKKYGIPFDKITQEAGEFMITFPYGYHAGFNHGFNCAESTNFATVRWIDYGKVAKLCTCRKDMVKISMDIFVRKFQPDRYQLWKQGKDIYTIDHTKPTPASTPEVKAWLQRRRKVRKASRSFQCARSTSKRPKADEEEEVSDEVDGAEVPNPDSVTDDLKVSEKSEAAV
# GAA850 FXN act – FXN promoter activators, primary screen, cell-based, luciferase luminescence, HEK293 lucGAA850 | HEK293 lucGAA850 FXN promoter luciferase reporter, 24 h; percent of 10 µM SAHA response | actives 0.56% (n = 360,000) | activation, % at 6 µM;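 active means activation above the average of all compounds screened plus 3 SD, cutoff fixed separately per campaign, cut at about 7.5% in these data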;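 further: 0% = DMSO wells and 100% = 10 µM SAHA wells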
# SR-BI HDL uptake – inhibitors of SR-BI mediated HDL lipid uptake, primary screen, ldlA[mSR-BI] cells, fluorescence, single point. actives 0.96% (n = 320,000). inhibition, % at 12.5 µM. ldlA[mSR-BI] CHO cells, DiI-HDL uptake fluorescence, 3 h. Scavenger receptor class B member 1 (Mus musculus), Q61009;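 active means mean replicate inhibition of at least 70% and a set share of replicates each scoring 70 or more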;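 further: 0% = median of neutral control wells and 100% = median of positive control wells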
# * marks the source's active call; other numbers are inactive results; u = inconclusive; x = not tested or not shown. In the library only some 3.7% were active in any assay of this set; here they are far more common.
SMILES,SR-BI uptake up,AHR act,GASC-1 inh,GAA850 FXN act,SR-BI HDL uptake
CCOC(=O)c1cnc2c(ccc3ccccc32)c1NCCO,-59,2,9,0,59
COc1ccc(C(=O)CSc2nnc(CN3CCCC3)n2-c2ccc(F)cc2)c(OC)c1,-66,0,-7,0,66
Cc1ccc(C(=O)NNC(=O)CSc2nnc(-c3ccncc3)n2C)cc1,5,-1,5,-2,-5
CN(C)S(=O)(=O)c1cccc(NC(=O)c2cccc(S(=O)(=O)N3CCCCCC3)c2)c1,-77,x,x,2,77*
O=C(N/N=C/c1c[nH]c2ccccc12)c1ccccc1,-2,17,-4,5,2
CCOCCCNS(=O)(=O)c1ccc(NC(=O)Cc2c(F)cccc2Cl)cc1,24,-2,-1,-2,-24
O=C(Cc1ccccc1[N+](=O)[O-])NCc1ccccc1Cl,0,7,-18,1,0
O=C(NC(=S)NCc1ccccc1)c1ccccc1F,-3,0,2,1,3
CC(=O)c1c(C)[nH]c(C(=O)Nc2cccc(S(=O)(=O)N3CCCCC3)c2)c1C,-69,27,-1,1,69
COc1cc(C(=O)OCc2ccc(C)cc2)cc(NC(=O)c2cccs2)c1OC,-63,58*,-6,0,63
Cc1ccc(-c2cc(C(=O)O)c3ccccc3n2)c(C)c1,-8,3,2,3,8
NS(=O)(=O)c1ccc(CCNc2nc3c(-c4cccc(F)c4)nnn3c3ccccc23)cc1,19,37,10,2,-19
Cc1ccc(C(=O)Nc2nnc(COc3ccccc3)s2)cc1,2,15,-6,1,-2
CCOC(=O)C1CCN(C(=O)Nc2ccccc2Cl)CC1,-45,2,11,4,45
O=C1Nc2ccccc2/C1=N\N=C\C1=C(N2CCOCC2)C(=C\c2ccccc2)/CC1,-128,10,-4,-1,128*
Cc1[nH]n(C(N)=S)c(=O)c1N=Nc1ccc2ccccc2c1,-5,x,-1,7,5
CCc1cc(Br)ccc1NC(=S)NCCc1ccccc1,-76,x,6,-2,76*
CC(=O)Nc1ccc(NC2=C(Cl)C(=O)c3ccccc3C2=O)cc1,x,x,1,x,x
CCCC(=O)Nc1c(-c2ccccc2)c(=O)c(C)nn1-c1ccc(C)cc1,315*,0,-7,0,-315
CNC(=S)N/N=C(\C)c1ccc2c(c1)OCO2,1,72*,-19,0,-1
O=C(CCC1CCCN(C(=O)c2ccoc2)C1)NCc1ccccc1F (configuration not stated),16,1,2,2,-16
COc1ccc(OC)c(NC(=O)c2nnn(CCc3ccccc3)c2N)c1,-40,25,1,0,40
CC(C)c1ccc(NC(=O)c2ccc3snnc3c2)cc1,-37,14,u,6,37
COC(CNC(=O)c1ccc2nc(-c3ccccc3)c(-c3ccccc3)nc2c1)OC,-80,4,-3,-2,80*
COc1ccccc1NC(=O)c1ccc2nsnc2c1,x,56*,2,5,x
CCNC(=O)C1(C)CCCN1C(=O)c1ccc(F)c(Cl)c1 (configuration not stated),x,x,x,-1,x
O=C(NNC(=O)C1CCN(S(=O)(=O)c2ccccc2C(F)(F)F)CC1)c1ccccc1O,-100,4,13,-2,100*
O=C(NCc1ccccc1Cl)C1CCN(S(=O)(=O)c2ccc(N3CCCC3=O)cc2)CC1,x,-2,10,-2,114*
CCNC(=O)c1ccc2c(c1)S(=O)(=O)c1ccccc1C2=O,-23,17,51*,2,23
